From ChEMBL document CHEMBL2401736, “HCV NS5A replication complex inhibitors. Part 5: discovery of potent and pan-genotypic glycinamide cap derivatives” (Bioorg Med Chem Lett, 2013)

Tests used:
[1] = test system: Hepatitis C virus; test: Antiviral activity against Hepatitis C virus genotype 1a by ELISA; assay type: functional, organism-based, Hepacivirus hominis, subtype 1a
Method in brief: (§1)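 EC50 values are means of at least two experiments, with at most threefold variation between them.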

[2] = test system: Bovine viral diarrhea virus 1; test: Antiviral activity against Bovine viral diarrhea virus by luciferase assay; assay type: functional, organism-based; method in brief: as §1
[3] = test system: Hepatitis C virus; test: Antiviral activity against Hepatitis C virus genotype 1b by FRET assay; assay type: functional, organism-based, Hepacivirus hominis; method in brief: as §1
[4] = Bovine viral diarrhea virus isolates and strains

CN(C)[C@H](C(=O)N1CCC[C@H]1C(=O)Nc1ccc(C#Cc2ccc(NC(=O)[C@@H]3CCCN3C(=O)[C@H](c3ccccc3)N(C)C)cc2)cc1)c1ccccc1
EC50 ([1]; Hepatitis C virus, subtype 1a): 628 nM
EC50 [2, 4]: 1200 nM
EC50 ([3]; Hepatitis C virus, genotype 1b): < 4.6 nM

CN1CCN(C(C(=O)N2CCC[C@H]2C(=O)Nc2ccc(C#Cc3ccc(NC(=O)[C@@H]4CCCN4C(=O)C(c4ccccc4)N4CCN(C)CC4)cc3)cc2)c2ccccc2)CC1 (single isomer, unassigned; diastereomer 2)
EC50 [1]: 2700 nM
EC50 [2]: 1360 nM
EC50 [3]: 4.4 nM

CC(=O)N1CCN(C(C(=O)N2CCC[C@H]2C(=O)Nc2ccc(C#Cc3ccc(NC(=O)[C@@H]4CCCN4C(=O)C(c4ccccc4)N4CCN(C(C)=O)CC4)cc3)cc2)c2ccccc2)CC1 (stereo not given in full)
EC50 ([1]; Hepatitis C virus, subtype 1a): 37 nM
EC50 [2, 4]: > 10000 nM
EC50 ([3]; Hepatitis C virus, genotype 1b): 0.42 nM

CC(C)(C)OC(=O)N[C@H](C(=O)N1CCC[C@H]1C(=O)Nc1ccc(C#Cc2ccc(NC(=O)[C@@H]3CCCN3C(=O)[C@@H](NC(=O)OC(C)(C)C)c3ccccc3)cc2)cc1)c1ccccc1
EC50 ([1]; Hepatitis C virus, subtype 1a): > 10000 nM
EC50 [2, 4]: > 10000 nM
EC50 ([3]; Hepatitis C virus, genotype 1b): < 4.6 nM

O=C(Nc1ccc(C#Cc2ccc(NC(=O)[C@@H]3CCCN3C(=O)C(c3ccccc3)N3CCC(O)CC3)cc2)cc1)[C@@H]1CCCN1C(=O)C(c1ccccc1)N1CCC(O)CC1 (single isomer, unassigned; diastereomer 2)
EC50 [1]: 600 nM
EC50 [2]: 2970 nM
EC50 [3]: 4.6 nM

N[C@@H](C(=O)N1CCC[C@H]1C(=O)Nc1ccc(C#Cc2ccc(NC(=O)[C@@H]3CCCN3C(=O)[C@H](N)c3ccccc3)cc2)cc1)c1ccccc1
EC50 ([1]; Hepatitis C virus, subtype 1a): 910 nM
EC50 [2, 4]: 3760 nM
EC50 ([3]; Hepatitis C virus, genotype 1b): < 4.6 nM

CC(=O)N(C)C(C(=O)N1CCC[C@H]1C(=O)Nc1ccc(C#Cc2ccc(NC(=O)[C@@H]3CCCN3C(=O)C(c3ccccc3)N(C)C(C)=O)cc2)cc1)c1ccccc1 (single isomer, unassigned; diastereomer 1)
EC50 [1]: 2450 nM
EC50 [3]: 57 nM

O=C(C(=O)N1CCC[C@H]1C(=O)Nc1ccc(/C=C/c2ccc(NC(=O)[C@@H]3CCCN3C(=O)C(=O)c3ccccc3)cc2)cc1)c1ccccc1
EC50 ([1]; Hepatitis C virus, subtype 1a): 447 nM
EC50 [2, 4]: > 10000 nM
EC50 ([3]; Hepatitis C virus, genotype 1b): 4.6 nM

C[C@H](C(=O)N1CCC[C@H]1C(=O)Nc1ccc(/C=C/c2ccc(NC(=O)[C@@H]3CCCN3C(=O)[C@@H](C)c3ccccc3)cc2)cc1)c1ccccc1
EC50 ([1]; Hepatitis C virus, subtype 1a): > 10000 nM
EC50 [2, 4]: > 10000 nM

C[C@@H](C(=O)N1CCC[C@H]1C(=O)Nc1ccc(/C=C/c2ccc(NC(=O)[C@@H]3CCCN3C(=O)[C@H](C)c3ccccc3)cc2)cc1)c1ccccc1
EC50 ([1]; Hepatitis C virus, subtype 1a): 772 nM
EC50 [2, 4]: 2500 nM

CC(=O)N(C)C(C(=O)N1CCC[C@H]1C(=O)Nc1ccc(C#Cc2ccc(NC(=O)[C@@H]3CCCN3C(=O)C(c3ccccc3)N(C)C(C)=O)cc2)cc1)c1ccccc1 (single isomer, unassigned; diastereomer 2)
EC50 [1]: > 5000 nM
EC50 [2, 4]: > 10000 nM
EC50 [3]: 632 nM

O=C(Nc1ccc(/C=C/c2ccc(NC(=O)[C@@H]3CCCN3C(=O)c3nccc4ccccc34)cc2)cc1)[C@@H]1CCCN1C(=O)c1nccc2ccccc12
EC50 ([1]; Hepatitis C virus, subtype 1a): 390 nM
EC50 [2, 4]: > 10000 nM
EC50 ([3]; Hepatitis C virus, genotype 1b): 22 nM

CN(C)[C@@H](Cc1ccccc1)C(=O)N1CCC[C@H]1C(=O)Nc1ccc(C#Cc2ccc(NC(=O)[C@@H]3CCCN3C(=O)[C@H](Cc3ccccc3)N(C)C)cc2)cc1
EC50 ([1]; Hepatitis C virus, subtype 1a): 3240 nM
EC50 [2, 4]: 1490 nM
EC50 ([3]; Hepatitis C virus, genotype 1b): 500 nM

CCOC(=O)N[C@@H](C(=O)N1CCC[C@H]1C(=O)Nc1ccc(C#Cc2ccc(NC(=O)[C@@H]3CCCN3C(=O)[C@H](NC(=O)OCC)c3ccccc3)cc2)cc1)c1ccccc1
EC50 ([1]; Hepatitis C virus, subtype 1a): 114 nM
EC50 [2, 4]: > 10000 nM
EC50 ([3]; Hepatitis C virus, genotype 1b): 0.018 nM

CN(C)C(C)(C(=O)N1CCC[C@H]1C(=O)Nc1ccc(C#Cc2ccc(NC(=O)[C@@H]3CCCN3C(=O)C(C)(c3ccccc3)N(C)C)cc2)cc1)c1ccccc1 (stereo in doubt; 5l.1)
EC50 [1]: 100 nM
EC50 [2]: 697 nM

CS(=O)(=O)N[C@@H](C(=O)N1CCC[C@H]1C(=O)Nc1ccc(C#Cc2ccc(NC(=O)[C@@H]3CCCN3C(=O)[C@H](NS(C)(=O)=O)c3ccccc3)cc2)cc1)c1ccccc1
EC50 ([1]; Hepatitis C virus, subtype 1a): 71 nM
EC50 [2, 4]: > 10000 nM
EC50 ([3]; Hepatitis C virus, genotype 1b): < 4.6 nM

O=C(Nc1ccc(/C=C/c2ccc(NC(=O)[C@@H]3CCCN3C(=O)[C@@H](O)C3CCCCC3)cc2)cc1)[C@@H]1CCCN1C(=O)[C@@H](O)C1CCCCC1
EC50 ([1]; Hepatitis C virus, subtype 1a): 970 nM
EC50 [2, 4]: 6740 nM
EC50 ([3]; Hepatitis C virus, genotype 1b): 63 nM

CCN(C)C(C(=O)N1CCC[C@H]1C(=O)Nc1ccc(C#Cc2ccc(NC(=O)[C@@H]3CCCN3C(=O)C(c3ccccc3)N(C)CC)cc2)cc1)c1ccccc1 (stereo not given in full)
EC50 ([1]; Hepatitis C virus, subtype 1a): 7.9 nM
EC50 [2, 4]: 2790 nM
EC50 ([3]; Hepatitis C virus, genotype 1b): ≤ 0.13 nM

CN(C)C(C)(C(=O)N1CCC[C@H]1C(=O)Nc1ccc(C#Cc2ccc(NC(=O)[C@@H]3CCCN3C(=O)C(C)(c3ccccc3)N(C)C)cc2)cc1)c1ccccc1 (single isomer, unassigned; diastereomer 2)
EC50 [1]: 1080 nM
EC50 [2, 4]: 769 nM
EC50 ([3]; Hepatitis C virus, genotype 1b): < 4.6 nM

CC(C)C(=O)N[C@@H](C(=O)N1CCC[C@H]1C(=O)Nc1ccc(C#Cc2ccc(NC(=O)[C@@H]3CCCN3C(=O)[C@H](NC(=O)C(C)C)c3ccccc3)cc2)cc1)c1ccccc1
EC50 ([1]; Hepatitis C virus, subtype 1a): 70 nM
EC50 [2, 4]: > 10000 nM
EC50 ([3]; Hepatitis C virus, genotype 1b): 0.002 nM

CN(C)[C@H](Cc1ccccc1)C(=O)N1CCC[C@H]1C(=O)Nc1ccc(C#Cc2ccc(NC(=O)[C@@H]3CCCN3C(=O)[C@@H](Cc3ccccc3)N(C)C)cc2)cc1
EC50 ([1]; Hepatitis C virus, subtype 1a): 1290 nM
EC50 [2, 4]: 1730 nM
EC50 ([3]; Hepatitis C virus, genotype 1b): < 4.6 nM

O=C(Nc1ccc(C#Cc2ccc(NC(=O)[C@@H]3CCCN3C(=O)C(c3ccccc3)N3CC[C@H](O)C3)cc2)cc1)[C@@H]1CCCN1C(=O)C(c1ccccc1)N1CC[C@H](O)C1 (stereo not given in full)
EC50 ([1]; Hepatitis C virus, subtype 1a): 3 nM
EC50 [2, 4]: > 10000 nM
EC50 ([3]; Hepatitis C virus, genotype 1b): 0.5 nM

CC(C)(C)OC(=O)N[C@@H](C(=O)N1CCC[C@H]1C(=O)Nc1ccc(C#Cc2ccc(NC(=O)[C@@H]3CCCN3C(=O)[C@H](NC(=O)OC(C)(C)C)c3ccccc3)cc2)cc1)c1ccccc1
EC50 ([1]; Hepatitis C virus, subtype 1a): 245 nM
EC50 [2, 4]: > 10000 nM
EC50 ([3]; Hepatitis C virus, genotype 1b): 0.002 nM

O=C(Nc1ccc(C#Cc2ccc(NC(=O)[C@@H]3CCCN3C(=O)C(c3ccccc3)N3CC[C@@H](O)C3)cc2)cc1)[C@@H]1CCCN1C(=O)C(c1ccccc1)N1CC[C@@H](O)C1 (stereo not given in full)
EC50 ([1]; Hepatitis C virus, subtype 1a): 1.4 nM
EC50 [2, 4]: 3280 nM
EC50 ([3]; Hepatitis C virus, genotype 1b): 0.094 nM

CN(C)[C@@H](C(=O)N1CCC[C@H]1C(=O)Nc1ccc(C#Cc2ccc(NC(=O)[C@@H]3CCCN3C(=O)[C@@H](c3ccccc3)N(C)C)cc2)cc1)c1ccccc1
EC50 ([1]; Hepatitis C virus, subtype 1a): < 4.6 nM
EC50 [2, 4]: 1900 nM
EC50 ([3]; Hepatitis C virus, genotype 1b): < 4.6 nM

N[C@H](C(=O)N1CCC[C@H]1C(=O)Nc1ccc(C#Cc2ccc(NC(=O)[C@@H]3CCCN3C(=O)[C@@H](N)c3ccccc3)cc2)cc1)c1ccccc1
EC50 ([1]; Hepatitis C virus, subtype 1a): > 9400 nM
EC50 [2, 4]: > 10000 nM
EC50 ([3]; Hepatitis C virus, genotype 1b): < 4.6 nM

C[C@@](O)(C(=O)N1CCC[C@H]1C(=O)Nc1ccc(Br)cc1)c1ccccc1
EC50 ([1]; Hepatitis C virus, subtype 1a): > 1300 nM
EC50 ([3]; Hepatitis C virus, genotype 1b): 380 nM

CC(C)OC(=O)N[C@@H](C(=O)N1CCC[C@H]1C(=O)Nc1ccc(C#Cc2ccc(NC(=O)[C@@H]3CCCN3C(=O)[C@H](NC(=O)OC(C)C)c3ccccc3)cc2)cc1)c1ccccc1
EC50 ([1]; Hepatitis C virus, subtype 1a): 137 nM
EC50 [2, 4]: > 10000 nM
EC50 ([3]; Hepatitis C virus, genotype 1b): 0.28 nM

O=C(Nc1ccc(/C=C/c2ccc(NC(=O)[C@@H]3CCCN3C(=O)[C@H](O)C3CCCCC3)cc2)cc1)[C@@H]1CCCN1C(=O)[C@H](O)C1CCCCC1
EC50 ([1]; Hepatitis C virus, subtype 1a): 4650 nM
EC50 [2, 4]: > 10000 nM
EC50 ([3]; Hepatitis C virus, genotype 1b): < 4.6 nM

CCCOC(=O)N[C@@H](C(=O)N1CCC[C@H]1C(=O)Nc1ccc(C#Cc2ccc(NC(=O)[C@@H]3CCCN3C(=O)[C@H](NC(=O)OCCC)c3ccccc3)cc2)cc1)c1ccccc1
EC50 ([1]; Hepatitis C virus, subtype 1a): 88 nM
EC50 [2, 4]: > 10000 nM
EC50 ([3]; Hepatitis C virus, genotype 1b): 0.16 nM
